# Source: PubChem (several laboratories)
# Most compounds without a hit are left out; they make up all but 2.4% or so of the library.
# SENP1 inh: human SENP1 catalytic domain inhibitors, primary screen, biochemical, FRET, uHTS; Sentrin-specific protease 1 (Homo sapiens), Q9P0U3; recombinant SENP1 catalytic domain, CyPet-SUMO1-YPet FRET cleavage; inhibition, % at 10 µM; hit rate 0.21% among 360,000;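 active = inhibition at least 30% at 10 µM, raw YFP signal under a set limit, fluorescence ratio 0.5 to 1.5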;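 note: 0% = enzyme with DMSO and 100% = no enzyme wells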
# Target sequence (Q9P0U3 419-644 limits assumed): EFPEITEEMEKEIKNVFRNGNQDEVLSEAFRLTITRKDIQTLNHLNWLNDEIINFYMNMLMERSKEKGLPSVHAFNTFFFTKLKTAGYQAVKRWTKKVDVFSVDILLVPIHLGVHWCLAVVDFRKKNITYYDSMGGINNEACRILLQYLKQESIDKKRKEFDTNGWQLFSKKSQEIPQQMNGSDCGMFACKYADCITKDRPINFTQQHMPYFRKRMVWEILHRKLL
#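 Test system: hSENP1 catalytic domain, recombinant; Amount: 20 pM final SENP1 enzyme; Medium: Tris pH 8 buffer plus EDTA, NaCl, BME, BSA, NP40, catalase; Schedule: 50 min enzyme reaction, room temperature, light-protected; Technique: FRET fluorescence in CFP and YFP emission channels; Controls: no-enzyme wells low, DMSO-plus-enzyme wells high control.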
# Myeloid diff 2: induction of myeloid progenitor differentiation, primary screen, cell-based, flow cytometry, MLPCN library. ER-HoxA9 myeloid progenitors, lysozyme-GFP differentiation. calls only at 10 µM. hit rate 1% among 360,000. AID 624256, 2012;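 active = normalized GFP-positive differentiation at or above the plate's own cutoff, the solvent-only control mean plus 3 SD; inconclusive = no clear call, values can overlap the other calls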;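 note: cells exposed to compound for four days before flow analysis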
# NRP1-CendR mod: modulators of CendR peptide binding to NRP-1, primary screen, biochemical, fluorescence polarization, uHTS; FAM-RPARPAR peptide binding to NRP-1; Neuropilin-1 (Homo sapiens), O14786; inhibition, % at 25 µM; hit rate 0.85% among 360,000;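 active = inhibition or corrected inhibition above about 18%, plus a signal ratio from 0.5 to 1.5, limit read from the data, passing the limit was not always enough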
# DAGLB inh: DAGLB lipase inhibitors, primary screen, biochemical, fluorescence, HTS; inhibition, % at 5.17 µM; Diacylglycerol lipase-beta (Homo sapiens), Q8NCG7; HEK293T DAGLB membrane lysate, EnzChek fluorogenic substrate; hit rate 0.059% among 340,000; in the data active = inhibition above about 34%;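 note: 0% = enzyme with vehicle and 100% = wells lacking enzyme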
# MT1-MMP act inh: blockers of MT1-MMP proenzyme processing, primary screen, HT1080 RFP-PRO-GFP cells, GFP/RFP fluorescence; Matrix metalloproteinase-14 (Homo sapiens), P50281; GFP/RFP ratio fluorescence, overnight; percent of plate control window, DMSO zero; GFP/RFP ratio change, % at 20 µM; hit rate 0.061% among 360,000; AID 651647, 2012;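 active = GFP/RFP ratio change of at least 30% with cell ATP level not reduced by more than half and red fluorescence within 50% of control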
#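 Test system: HT1080 cells expressing an RFP-PRO-GFP fluorescent reporter construct / Compound dosing: single-point 20 µM compound, 1% DMSO / Schedule: cells overnight before dosing, compound overnight, 37 °C, 5% CO2 / Evaluation: GFP/RFP fluorescence ratio / Control set: DMSO and RFP-L50D-GFP cell wells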
# MIN6 prolif-1: inducers of MIN6 beta-cell proliferation, primary screen, ATP luminescence, uHTS | MIN6 cells proliferation, ATPlite luminescence, 48 h; cells starved in 0.2% serum; 100% = growth in 10% serum | proliferation, % at 10 µM | hit rate 0.29% among 330,000;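 active = compounds whose signal lies at least 3.5 SD above the mean of all wells on their plate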;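 note: 0% = DMSO-treated cells in low-serum medium and 100% = 10% serum control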
# MIN6 prolif-2: inducers of beta-cell proliferation in MIN6, confirmation, MIN6 cells, mouse | 920 tested, under 10 active | shares compounds with MIN6 prolif-1 | ATPlite luminescence, 48 h; cells kept in 0.2% serum; scaled between 0.2% and 10% serum | proliferation increase, % at 50 µM;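 active = proliferation increase above 40% at any of the four tested concentrations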
# * = called active by the depositor; i = inactive; u = inconclusive; x = not tested or not shown.
SMILES,SENP1 inh,Myeloid diff 2,NRP1-CendR mod,DAGLB inh,MT1-MMP act inh,MIN6 prolif-1,MIN6 prolif-2
Cc1ccc(CNC(=O)CSCC(=O)O)cc1,-1.0,i,-4.9,3.5,1.5,-1.7,x
Nc1nccc(SCc2ccc(Cl)cc2Cl)n1,-2.1,i,4.0,1.5,-0.9,x,x
NNc1nc2c(F)cccc2s1,-2.6,i,-12.1,-1.6,5.8,0.0,x
CN(CC(=O)Nc1c(Cl)cccc1Cl)C(=O)c1ccccc1-c1nc2ccccc2s1,-1.8,i,4.1,-2.8,-5.3,12.8*,-6.3
CCC[C@@H](O)c1cc2cc(OC)c(OC)cc2c(=O)o1,3.0,i,9.8,1.8,-0.3,11.5*,-6.4
O=C(COC(=O)c1ccc2[nH]c3c(c2c1)CCCC3)Nc1ccccc1Cl,-21.4,i,-4.7,-2.2,-0.2,9.6*,-0.9
COc1ccccc1N1CCN(C(=O)CN(C)S(=O)(=O)c2ccc3c(c2)c(=O)n(C)c(=O)n3C)CC1,-28.4,i,-19.3,-0.6,-1.6,6.9*,-1.4
Cc1ccc(-n2nnnc2CNC(=O)C2CC(=O)N(c3ccc(F)cc3)C2)cc1C (stereo unspecified),3.6,i,5.8,-0.7,0.1,12.4*,0.8
O=C(NCCC1CCCCN1S(=O)(=O)c1ccccc1)C(=O)NC1CC1 (stereo unspecified),2.2,i,0.8,-4.8,4.6,11.9*,-1.3
COc1cc2nc(Cl)nc(N3CCCCC3)c2cc1OC,-10.8,i,14.2,0.1,-2.3,7.6*,-3.2
COc1ccc(C2=Nn3c(nnc3-c3ccncc3)SC2)cc1OC,-2.2,i,-9.4,-1.1,-8.9,8.6*,5.6
O=C(/C=C/c1ccco1)NCc1ccccn1,-4.8,i,-0.2,3.8,-4.5,9.4*,2.5
Cc1ccsc1/C=N/NC(=O)CNC(=O)c1cccc([N+](=O)[O-])c1C,3.5,i,-10.1,-1.0,4.6,8.1*,-1.8
O=C(NC1CCCCC1)C1CCC(=O)N(C2CC2)C1 (stereo unspecified),-1.0,i,-21.3,-0.1,1.1,11.4*,-0.8
CN1C(=O)N(C)c2ccc(Br)c3cccc1c23,-0.1,i,3.6,2.1,-3.9,8.6*,1.4
O=C(CNC(=O)c1ccccc1Cl)Nc1ccc(F)cc1,-1.8,i,-0.2,-3.6,-5.2,7.0*,-0.7
COc1ccc(CC(N)c2csc(Nc3cccc(OC)n3)n2)cc1 (stereo unspecified),-5.2,i,3.7,x,-3.4,x,x
O/N=C/c1cn(-c2ccccc2)nc1-c1ccc2c(c1)OCCO2,0.0,i,-5.9,-0.8,-2.4,7.1*,-5.0
O=C(OCC(=O)N1CCc2ccccc2C1)c1cccs1,1.4,i,-6.3,-0.1,0.9,-1.7,x
C/C(=N\NC(=O)C1CC1)c1ccc2c(c1)OCCO2,2.7,i,9.3,0.1,2.0,-2.3,x
C=CCc1c(C)[nH]c(=O)[nH]c1=O,1.7,i,-8.7,-0.1,-1.5,-0.5,x
N#CCc1ccc(Oc2ncccn2)cc1,0.9,i,7.6,1.4,-3.9,8.4*,-0.2
COc1ccc(NC(=O)CSc2ccccc2)cc1S(=O)(=O)N1CCCCC1,5.6,i,-4.6,-0.5,1.3,4.7*,-5.7
Cc1cccc(C)c1NC(=O)C1c2ccccc2OCC(=O)N1Cc1cccnc1 (stereo unspecified),-1.3,i,-13.2,x,3.2,x,x
Cc1ccc(S(=O)(=O)N2CCOC23CCN(C(=O)c2ccccc2Br)CC3)cc1,1.4,i,4.7,1.4,-22.8,12.9*,-5.8
SMILES,SENP1 inh,Myeloid diff 2,NRP1-CendR mod,DAGLB inh,MT1-MMP act inh,MIN6 prolif-1,MIN6 prolif-2
COc1ncnc(-c2ccccc2)c1-c1ccccc1,-3.3,i,-1.4,-6.4,-2.7,7.8*,0.7
Cc1ccc(CS(=O)(=O)c2cn(CC(=O)Nc3ccon3)c3ccccc23)cc1,-8.7,i,-15.1,-0.3,3.0,-1.2,x
Cc1ccc2c(C)c(C(=O)NCCN3CCCC(O)C3)oc2c1C (stereo unspecified),-3.5,u,-12.5,3.2,-0.3,3.0,x
N#CCc1ccc(Oc2ncc(C(F)(F)F)cc2Cl)cc1,1.1,i,6.5,-1.4,2.4,-0.9,x
c1csc(Cc2nn3c(-c4ccncc4)nnc3s2)c1,-5.9,i,2.0,0.5,-1.7,7.3*,3.5
Cn1cc([N+](=O)[O-])c(C(=O)NC2CCCCCC2)n1,1.5,i,-8.4,-2.5,-2.0,1.3,x
COc1ccc(CN(C)C(=O)CNC(=O)c2sc3ccccc3c2Cl)c(OC)c1,1.5,i,-8.7,-4.2,6.9,x,x
Cc1ccc(OCC(=O)N/N=C/c2cccc3cccnc23)cc1,0.5,x,0.9,-3.0,2.4,-3.0,x
CN(CC(=O)Nc1cccc2ccccc12)C(=O)c1ccc(F)cc1F,2.2,i,10.8,2.7,-0.7,0.2,x
Cc1ccccc1Cn1nnc(-c2ccc3c(c2)OCO3)n1,-3.8,i,7.0,-7.0,3.6,-3.9,x
COc1cccc(OC)c1C(=O)Nc1ccc(N2CCN(C(=O)c3cccs3)CC2)cc1,2.0,i,2.0,-0.5,-6.1,-3.4,x
Cc1noc(C)c1NC(=O)N(C)C[C@H]1OCc2cnnn2CCCC(=O)N([C@@H](C)CO)C[C@H]1C,0.5,i,-17.5,-1.7,6.4,x,x
Cc1nn(-c2ccccc2)c2sc(-c3nnc(SCC(=O)O)o3)cc12,0.4,i,-10.8,4.9,-1.0,5.1*,-1.9
O=C1C(Cl)=C(N2CCCCCC2)C(=O)N1c1ccc(Cl)cc1,25.1,i,-7.6,-3.2,-0.2,-4.9,x
O=C(NCCCn1ccnc1)/C(=C\c1cccs1)NC(=O)c1ccccc1,2.9,i,3.8,-1.0,0.3,6.7*,1.5
COc1ccc(/C=N/n2cnc3c([nH]c4ccccc43)c2=O)cc1COc1ccccn1,x,x,x,x,x,8.3*,3.0
